An excerpt weighted towards active compounds, which were near 4.9% of everything screened.
NPY-Y1 antag = antagonists of human neuropeptide Y receptor Y1; HEK293-CNG Y1 cells, membrane potential fluorescence; NPY at EC95, then isoproterenol; inhibition, % at 3.6 µM; 200,000 compounds, 1% hits;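 active = inhibition above the campaign mean inhibition of all tested compounds plus 3 SD, cut at about 20% in these data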;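 also: 0% = DMSO wells given NPY plus isoproterenol and 100% = isoproterenol alone without NPY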
Target sequence (P25929 whole entry, looked up): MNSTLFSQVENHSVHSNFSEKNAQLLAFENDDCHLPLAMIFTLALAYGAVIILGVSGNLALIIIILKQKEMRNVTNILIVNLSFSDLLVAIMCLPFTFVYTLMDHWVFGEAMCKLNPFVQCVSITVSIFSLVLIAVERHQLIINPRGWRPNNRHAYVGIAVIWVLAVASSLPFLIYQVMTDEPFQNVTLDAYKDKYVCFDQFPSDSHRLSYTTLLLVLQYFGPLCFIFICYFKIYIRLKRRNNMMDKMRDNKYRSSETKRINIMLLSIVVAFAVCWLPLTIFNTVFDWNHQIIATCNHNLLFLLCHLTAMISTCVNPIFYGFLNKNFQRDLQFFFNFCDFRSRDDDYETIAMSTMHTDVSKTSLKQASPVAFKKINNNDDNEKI
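Material: HEK293 Y1/CNG channel cell line | Also added: NPY (25 nM), isoproterenol (1 µM), Ro 20-1724 (25 µM) | Compound: One concentration, 3.6 µM, in 0.4% DMSO | Schedule: 3 h dye uptake, 1 h room-temperature compound, 45 min post-isoproterenol | Signal: Membrane-potential fluorescent dye readout | Read-out: % inhibition of NPY effect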
NPY1 pot ag = potentiators or agonists of human neuropeptide Y receptor Y1; activation, % at 3.6 µM; AID 1304; 220,000 compounds, 0.37% hits; P25929; NPY-Y1 expressing cells, potentiator/agonist activation; in the data active = activation above about 33%, passing the limit was not always enough;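 also: cells stimulated with NPY at EC10 then isoproterenol at EC100; 0% = low agonist plus stimulus and 100% = saturating agonist plus stimulus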
NPY-Y2 PAM-ag = potentiators or agonists of human neuropeptide Y receptor Y2; cells expressing NPY-Y2, potentiator/agonist read-out; activation, % at 3.6 µM; 220,000 compounds, 0.45% hits; in the data active = activation above about 27%;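 also: cells stimulated with NPY near EC25 plus isoproterenol at EC100; 0% = vehicle plus submaximal agonist and 100% = vehicle plus saturating agonist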
NPY-Y2 antag = blocks the human neuropeptide Y Y2 receptor; NPY-Y2 expressing cells, antagonist mode; AID 793; 140,000 compounds, 0.99% hits; inhibition, % at 2.7 µM; P49146; in the data active = inhibition above about 17%;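 also: 0% = vehicle with agonist challenge and 100% = reference antagonist with challenge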
RAM network inh = yeast RAM network inhibition; S. cerevisiae dse1pr::URA3 reporter, 5-FOA growth OD615, 2 d; analog-sensitive cbk1-as2 kinase mutant strain; inhibition, % at 50 µM; 190,000 compounds, 1.8% hits;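 active = inhibition above a set limit, 3 SD over mean compound inhibition, cut at about 8.4% in these data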;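 also: 0% = DMSO-only wells with no growth and 100% = 10 µM 1-NA-PP1 full growth; inhibition rescues growth on 5-FOA so higher OD means more RAM inhibition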
WT yeast gro inh = growth inhibition of WT yeast, mitochondrial fusion screen. mitochondrial fusion phenotypic screen, WT strain. 190,000 compounds, 2.1% hits. inhibition, % at 10 µM; in the data active = inhibition above about 58%; tested in S. cerevisiae
Starred values were filed as active, the others as inactive; / = no result given.

SMILES | NPY-Y1 antag | NPY1 pot ag | NPY-Y2 PAM-ag | NPY-Y2 antag | RAM network inh | WT yeast gro inh
CCCCN(CC)CCCNC(=O)Cn1nc(Cc2cccnc2)c2ccccc2c1=O | 3 | -6 | 9 | 2 | 1 | -2
N#CCCN1CCCc2cc(N=Nc3ccc(C(F)(F)F)cc3)ccc21 | / | 73* | 54* | / | / | /
O=C(CCn1c(=O)[nH]c2ccccc2c1=O)N1CCN(c2cccc(C(F)(F)F)c2)CC1 | 4 | 10 | -3 | 3 | 2 | 1
Cc1ccc(NC(=O)NCCSc2ccc(C)cc2)cc1 | -1 | 5 | -10 | / | 2 | -9
O=C(COC(=O)c1ccccc1Oc1ccccc1)NCc1ccco1 | 1 | -12 | -6 | 4 | 3 | 1
CC1CC(C)CN(CCOc2ccccc2-c2ccccc2)C1 (configuration not stated) | 34* | -23 | -9 | 30* | 1 | 23
CS(=O)(=O)N(Cc1cc2ccccc2[nH]c1=O)C1CCCCC1 | -6 | 5 | 17 | -1 | 0 | 94*
Brc1cc2c(cc1Br)OCCOCCOCCOCCO2 | 3 | -2 | -5 | / | -1 | -14
CCOc1cc(N2CCOCC2)c(OCC)cc1NC(=O)COC(=O)c1cc2ccccc2cc1O | 12 | -23 | 0 | 6 | 8 | 9
COc1ccc(C(=O)NCc2ccc3c(c2)cc(C)n3C)cc1OC | 6 | -10 | -10 | / | 4 | -26
O=C(Nc1ccccc1)c1ccc(NCCN2CCOCC2)c(S(=O)(=O)N2CCOCC2)c1 | 4 | -27 | 5 | 4 | 3 | -1
Cc1ccc(C2N=C(N)Nc3nc4ccccc4n32)cc1 (configuration not stated) | 1 | 19 | -4 | / | 1 | 5
COc1ccc(-c2nc(C#N)c(NCc3ccco3)o2)cc1 | -1 | -2 | -2 | / | -1 | -6
CCOC(=O)c1sc(NS(=O)(=O)c2cc(C)ccc2C)nc1C | 11 | -15 | -8 | 10 | 1 | 8
Cc1cccc(Oc2cc(NC(=O)Cn3cnc([N+](=O)[O-])n3)cc([N+](=O)[O-])c2)c1 | -8 | 35 | 29 | -6 | 4 | -23
COc1ccc(CNC(=O)/C=C/c2ccccc2[N+](=O)[O-])cc1 | 2 | 7 | -7 | / | 3 | -13
CN(C)c1nn(C(=O)Nc2cccc(C(F)(F)F)c2)cc1-c1ccccc1 | 0 | 8 | -12 | 1 | 1 | 63*
CC(=O)c1c(C)[nH]c(C(=O)OCc2ccccc2)c1C | -5 | 21 | 13 | -3 | 4 | 16
C=CCOc1c(Cl)cc(CNc2ccc(N(C)C)cc2)cc1OC | -4 | 5 | 3 | -1 | 8.4* | 54
COc1ccc(CNCCc2ccc(Cl)cc2)cc1OCc1ccccc1 | 7 | -16 | -14 | / | 0 | 82*
COc1ccccc1NS(=O)(=O)c1cccc(C(=O)OCC(=O)Nc2cc(C)on2)c1 | 2 | 25 | -16 | 2 | 3 | 1
COc1cc2c(C(=O)NCc3ccc(C)o3)cn(CC(C)C)c(=O)c2cc1OC | 1 | -12 | 19 | 2 | 1 | 74*
COc1ccc(-c2ccc3c(n2)sc2c(=O)[nH]c(=O)[nH]c23)cc1OC | 6 | -14 | 5 | / | 0 | 2
O=C(COc1ccc(Cl)cc1Cl)NCc1ccco1 | 0 | 19 | -15 | 1 | -1 | -28
CC(=O)Nc1ncnc2c1c(-c1ccc(Cl)cc1)nn2C(C)(C)C | 2 | 13 | 7 | / | 8.9* | 37
SMILES | NPY-Y1 antag | NPY1 pot ag | NPY-Y2 PAM-ag | NPY-Y2 antag | RAM network inh | WT yeast gro inh
COn1c(SCc2ccc(C)cc2C)nc2ccccc2c1=O | 14 | -45 | -23 | 14 | 9.2* | 2
CCOc1ccc(-n2c(-c3ccccc3)c[n+]3c2CCC3)cc1 | -2 | -6 | -3 | / | 1 | -6
Clc1cccc(-c2nnc(SC/C=C/c3ccccc3)n2Cc2ccco2)c1 | 26* | -20 | -7 | 37* | 7 | 55
CCC(C)n1c(=O)c(C(=O)Nc2ccccc2S(N)(=O)=O)c(O)c2ccccc21 (configuration not stated) | 5 | -1 | -6 | 3 | 1 | 65*
Cc1cc(C)c(NC(=O)CSc2nc3ccc(N4C(=O)c5ccccc5C4=O)cc3s2)c(C)c1 | 1 | 5 | 12 | / | 6 | 4
O=[N+]([O-])c1cccc(/C=N\N=C2c3ccccc3-c3ccccc32)c1O | -2 | -7 | 5 | -2 | 9.9* | 11
COc1ccc(NC(=O)N2CCC(C(=O)c3ccc(F)cc3)CC2)cc1 | -5 | 1 | -1 | -1 | 2 | 10
COC(=O)c1[nH]c2ccc(C)cc2c1NC(=O)CCN1CCN(C2CCCCC2)CC1 | -3 | -9 | -4 | 1 | 0 | 11
Cn1c(=O)c(/C=C/c2ccccc2)nc2ccccc21 | 7 | -5 | -2 | 4 | 7 | -4
CC1(C)CC2CC(C)(CN2C(=O)c2cc(-c3ccccc3O)on2)C1 (configuration not stated) | 2 | 8 | -1 | 0 | 2 | 63*
CCOC(=O)c1c(C)[nH]c(C(=O)Cn2nnc(-c3ccccc3)n2)c1C | 1 | -13 | 12 | 5 | 8.9* | 12
CCN1C(=O)/C(=C/N2CC(C)CC(C)C2)SC1=S (configuration not stated) | 2 | -1 | 10 | 1 | 9.7* | 24
Cc1ccc(C(=O)NCCc2cccc(Cl)c2)cc1[N+](=O)[O-] | 4 | -11 | 3 | 3 | 0 | 20
FC(F)(F)c1nc(-c2cccnc2)ncc1-c1nnnn1-c1ccccc1 | 1 | -23 | -6 | 5 | 1 | -5
O=C(Nc1ccc(C(=O)O)cc1)/C(=C\c1ccc2c(c1)OCO2)NC(=O)c1ccccc1 | -1 | -9 | -10 | / | 9.2* | 13
CCOC(=O)c1cn2nc(N3CCCCC3)ccc2n1 | / | 12 | -7 | / | / | /
O=[N+]([O-])c1ccc(-c2csc(N/N=C/c3cccnc3)n2)cc1 | -1 | -6 | 4 | / | 2 | 4
C/C(N)=C(/C#N)C(=O)COC(=O)c1cc(-c2cccc3ccccc23)nc2ccccc12 | -2 | -7 | -4 | 2 | 6 | 26
COc1ccc(C(CCNC(C)c2ccccc2)c2ccc(F)cc2)cc1 (configuration not stated) | 11 | -6 | -1 | 16 | 0 | 59*
Cc1ccc(-c2nnn(CC(=O)N(Cc3cccs3)C(C(=O)NC(C)(C)C)c3ccc(C)o3)n2)o1 (configuration not stated) | 35* | -112 | -80 | 40* | 7 | 6
CCOc1ccc(N(C(=O)c2cnsn2)C(C(=O)NC2CCCCC2)c2ccncc2)cc1 (configuration not stated) | 34* | -27 | 12 | 20* | 1 | 13
